# High-throughput results deposited in PubChem BioAssay by several laboratories.
# T cell HTS – modulators of CD8 T cell-vesicle binding, primary screen, mouse 2C CD8+ T cells, flow cytometry. 2C CD8+ T cell-vesicle binding; hits give low values. 330,000 compounds, 0.068% hits. response (vesicle binding), % at 7 µM;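 active = response, share of CD8 T cells binding vesicles, and their 90th percentile fluorescence all below set limits, cut at about 80% in these data, passing the limit was not always enough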;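 note: values below 100% mean blocked vesicle binding to the CD8+ T cells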
#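 Test system: purified 2C TCR transgenic mouse naive CD8+ T cells. Probe or stimulus: QL9-peptide-loaded Drosophila micro-vesicles bearing Ld, ICAM-1 and B7-1. Incubation: binding step 1.5 h, 37 °C, antibody labelling 20 min, ice. Measured by: flow cytometry of vesicle-bound cells.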
# VLA-4 inh – inhibition in human VLA-4 binding assay, primary screen, VLA-4 allosteric modulator project, MLPCN library, flow cytometry, VLA-4 expressing cells | ligand binding flow cytometry | inhibition, % (about 7 µM as worked out from the volumes in the protocol) | 330,000 compounds, 0.2% hits | AID 2557, 2010; in the data active = inhibition above about 50%
# CHT inh – inhibitors of human choline transporter CHT. B-score at 10 µM. AID 488975, 2010. CHT-expressing cells, membrane potential dye, choline response; hits give low values. 310,000 compounds, 0.86% hits;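 active = B-score over 3 SD under the library average, and starting fluorescence ratio not unusually high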;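 note: choline stimulus applied at its EC90 after an EC20 pre-addition; B-score computed on integrated fluorescence ratio after choline addition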
# Target sequence (Q9GZV3 whole entry, looked up): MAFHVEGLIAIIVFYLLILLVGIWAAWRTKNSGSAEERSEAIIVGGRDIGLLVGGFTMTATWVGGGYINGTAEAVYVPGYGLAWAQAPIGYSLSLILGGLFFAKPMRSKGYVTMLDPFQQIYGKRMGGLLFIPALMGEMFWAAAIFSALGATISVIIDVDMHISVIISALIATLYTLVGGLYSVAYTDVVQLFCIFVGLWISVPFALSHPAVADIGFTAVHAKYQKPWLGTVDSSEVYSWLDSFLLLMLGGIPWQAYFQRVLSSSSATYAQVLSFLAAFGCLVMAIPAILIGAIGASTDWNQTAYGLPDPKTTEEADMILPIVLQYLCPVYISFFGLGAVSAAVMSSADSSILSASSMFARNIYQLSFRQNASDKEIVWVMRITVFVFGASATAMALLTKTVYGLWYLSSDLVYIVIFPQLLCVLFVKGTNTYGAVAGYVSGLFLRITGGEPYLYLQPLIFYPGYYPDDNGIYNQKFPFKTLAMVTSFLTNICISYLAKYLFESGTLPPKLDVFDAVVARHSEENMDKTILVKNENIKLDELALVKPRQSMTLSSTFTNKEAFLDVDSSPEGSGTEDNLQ
# CHT PAM – CHT positive allosteric modulators, primary screen, cell-based, membrane potential dye, choline EC20; CHT-expressing cells; hits give high values; LV-AA mutant CHT in HEK293 cells; B-score at 10 µM; 310,000 compounds, 0.49% hits; AID 488977, 2010;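 active = initial fluorescence not abnormally high and integrated response B-score, plate-corrected, over 3 SD above library mean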
# CHT activ conf – CHT activators, confirmation, cell-based, membrane potential dye, duplicate; shares compounds with CHT PAM; CHT-expressing cells, membrane potential dye fluorescence (FDSS); % of choline EC20–EC90 response window; HEK293 expressing CHT LV-AA mutant; choline added at its EC20; activation, % at 10 µM; 2,500 compounds, 91% hits; AID 504833, 2011;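 active = primary screen active, with duplicate mean activation above negative control mean plus 3 SD, cut at about 11% in these data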
# HEK293 MP dye – membrane potential response in parental HEK293 cells, counter-screen for CHT activator project, cell-based, membrane potential dye | shares compounds with CHT PAM | membrane potential dye fluorescence (FDSS); measured after EC20 choline addition | ratio readout change at 10 µM, hits read low | 2,500 compounds, 62% hits | AID 623908, 2012;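 active = duplicate-averaged ratio beyond 3 SD from buffer wells, up or down, though filed actives are nearly all decreases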
# * = called active by the depositor; i = inactive; · = not tested or not shown. This is a sample that favours compounds with a hit; in the whole collection about 1.5% have one here.
SMILES,T cell HTS,VLA-4 inh,CHT inh,CHT PAM,CHT activ conf,HEK293 MP dye
c1ccc2c(c1)N1CCCN=C1N2CCN1CCCCC1,241,22,i,9.5*,31*,-72*
Cc1cc(C(=O)Nc2cccc3ncccc23)no1,i,7,i,i,·,·
C=CCn1c(SCc2c(C)noc2C)nc2ccccc2c1=O,442,15,i,6.6*,27*,i
O=C(O)C1NCCc2ccccc21 (centres undefined),599,8,i,i,8,i
Cc1noc(C)c1S(=O)(=O)N(C)C[C@H]1Oc2c(NS(=O)(=O)c3cn(C)cn3)cccc2C(=O)N([C@H](C)CO)C[C@@H]1C,369,-12,·,·,·,·
Cc1ccc(C)c(NC(=O)c2ccc(S(=O)(=O)C(F)F)cc2)c1,196,4,i,i,·,·
CC(C)c1cccc(C(C)C)c1NC(=O)CN1C(=O)NC2(CCCCCCC2)C1=O,184,14,·,·,·,·
COc1ccc(C(=O)c2coc3ccc(O)c(CN4CCOCC4)c23)cc1,i,9,i,i,18*,i
COc1ccc(-c2cn3ccccc3n2)cc1OC,494,-8,i,i,21*,-38*
Cc1cc(C)c2[nH]c(=O)c(C(c3nnnn3CC3CCCO3)N3CCC(C)CC3)cc2c1 (centres undefined),143,-1,i,i,·,·
CC(=O)c1ccc(NC(=O)Nc2ccncc2)cc1,860,5,i,i,34*,-38*
Cc1ccc(CCC(=O)Nc2ccccc2C(=O)O)o1,784,-4,i,i,·,·
O=C(CCC1CCCN(Cc2ccc3c(c2)CCO3)C1)NCc1ccc(F)c(F)c1 (centres undefined),223,7,i,i,·,·
COc1cc(-c2nnc(-c3cccnc3)o2)cc(OC)c1OC,259,7,i,i,·,·
Cc1cccc(C)c1OCC(=O)Nc1cccc(-c2nnc(-c3ccccc3)o2)c1,262,12,i,i,29*,i
Cc1cc(C)c2c(n1)nn1c(NCCOCCO)cc(C)nc21,522,1,i,8.5*,75*,-63*
Cn1c(=O)n(C)c2cc(/C=N/n3cnnc3)ccc21,357,-6,i,8.7*,70*,-69*
O=S(=O)(Nc1c(F)cccc1F)c1ccc(Cl)nc1,489,4,i,i,·,·
Cc1ccc(O)c(C(=O)c2cnn(C(=O)Cc3csc(C)n3)c2)c1,377,-11,i,i,37*,-43*
CCN1CCN(c2ccc(S(=O)(=O)N3CCCCC3)cc2NC(=O)Cc2ccc(OC)cc2)CC1,220,3,i,i,39*,-36*
Cc1cc(N2CCN(C3CCCC3)CC2)n2c(nc3ccccc32)c1C#N,222,18,i,7.1*,3,i
CCCn1nc(C(=O)NNC(=O)CCCOc2ccc(OC)cc2)c2ccccc2c1=O,383,-4,·,·,·,·
Cc1ccccc1Nc1c(-c2cccnc2)nc2ccccn12,671,-3,i,7.5*,50*,-51*
Cn1c(=O)c2c(nc(N3CCc4ccccc4C3)n2Cc2ccc(Br)cc2)n(C)c1=O,44,1,i,i,28*,-26*
COc1ccc(C2Nc3ccccc3C(=O)N2c2ccc(C)cc2)cc1Cn1nnc2ccccc21 (centres undefined),i,6,i,i,10*,i
SMILES,T cell HTS,VLA-4 inh,CHT inh,CHT PAM,CHT activ conf,HEK293 MP dye
O=C(c1ccc2[nH]c(=O)c(=O)[nH]c2c1)N1CCc2ccccc2C1,182,-12,i,i,·,·
CC(=O)N1CCN(c2ccccc2NC(=O)COc2cc(C)ccc2C(C)C)CC1,294,0,i,10*,44*,i
Cc1[nH]ccc2c1[nH]c1cc(=O)ccc12,234,2,i,i,50*,-49*
O=C(CCNC(=O)c1ccc([N+](=O)[O-])cc1)NCc1cccs1,502,-2,·,·,·,·
CCC(N=c1cc(-c2ccc(OC)cc2)oc2ccc(C)cc12)C(=O)O (centres undefined),306,16,i,i,32*,-27*
CCOc1ccc(-c2nnc(-c3ccncc3)o2)cc1OCC,328,1,i,i,61*,-49*
Cc1cccc(OCc2n(CC(=O)OC3CC(C)CCC3C(C)C)c3ccccc3[n+]2C)c1 (centres undefined),526,12,i,9.3*,41*,i
O=C(C1CCN(CC2CC=CCC2)CC1)N(CCc1ccccc1)Cc1ccccc1 (centres undefined),216,25,i,i,4,i
O=S(=O)(Nc1ccc(O)c(NS(=O)(=O)c2ccccc2)c1)c1ccccc1,269,5,i,i,·,·
COc1ccc(C)cc1NC(=O)CCN1CCCC1,874,15,i,i,·,·
CC(C)N1CCC(N2CCN(Cc3cc(F)ccc3-n3cccn3)CC2CCO)CC1 (centres undefined),348,-1,i,i,73*,-55*
Cc1cc(C)c(-n2c(O)c(C=NCCN3CCOCC3)c(=O)[nH]c2=O)c(C)c1,595,5,i,9.8*,17*,i
Cc1ccsc1C(=O)OCC(=O)N1CC(C)CC(C)C1 (centres undefined),960,5,·,·,·,·
CN(C)S(=O)(=O)c1cccc(NC(=O)C2Cc3ccccc3CN2C(=O)c2ccco2)c1 (centres undefined),249,-3,i,i,·,·
Cc1nn(C)c(Oc2cccc(Cl)c2)c1C(=O)Nc1ccc(F)cc1F,352,10,i,i,30*,i
O=[N+]([O-])c1ccc(S(=O)(=O)Nc2ccc(-c3ccc(N4CCCC4)nn3)cc2)cc1,329,-8,i,i,15*,i
CCC(=O)Nc1ccc(C(=O)NNC(=O)C2CCCCC2)cc1,240,2,i,i,·,·
NS(=O)(=O)c1ccc(NC(=O)c2ccc3nccnc3c2)cc1,476,1,i,7.5*,39*,-27*
CCOC(=O)c1ncccc1NC(=O)CC(=O)Nc1cccnc1C(=O)OCC,549,-13,i,i,32*,-36*
